Reference: ChEMBL document CHEMBL3259728, “Design, synthesis and biological evaluation of some novel substituted quinazolines as antitumor agents” (2014)

Assays:
Assay type in all cases: functional
[1] = test system: SW-620; assay: Growth inhibition of human SW620 cells assessed as cell growth at 10^-4 M after 48 hrs by SRB assay; settings: SW-620, 48 h, read-out: Activity
[2] = test system: MDA-MB-435; assay: Growth inhibition of human MDA-MB-435 cells assessed as cell growth at 10^-8 M after 48 hrs by SRB assay; settings: MDA-MB-435, 48 h, read-out: Activity
[3] = test system: HCT-116; assay: Growth inhibition of human HCT116 cells assessed as cell growth at 10^-8 M after 48 hrs by SRB assay; settings: HCT-116, 48 h, read-out: Activity
[4] = test system: IGROV-1; assay: Growth inhibition of human IGROV1 cells assessed as cell growth at 10^-5 M after 48 hrs by SRB assay; settings: IGROV-1, 48 h, read-out: Activity
[5] = test system: U-251; assay: Growth inhibition of human U251 cells assessed as cell growth at 10^-5 M after 48 hrs by SRB assay; settings: U-251, 48 h, read-out: Activity
[6] = test system: MDA-MB-468; assay: Growth inhibition of human MDA-MB-468 cells assessed as cell growth at 10^-6 M after 48 hrs by SRB assay; settings: MDA-MB-468, 48 h, read-out: Activity
[7] = test system: SN12C; assay: Growth inhibition of human SN12C cells assessed as cell growth at 10^-6 M after 48 hrs by SRB assay; settings: read-out: Activity
[8] = test system: CAKI-1; assay: Growth inhibition of human CAKI-1 cells assessed as cell growth at 10^-6 M after 48 hrs by SRB assay; settings: CAKI-1, 48 h, read-out: Activity
In short: (§1)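 Five-dose NCI panel protocol. Each dose (10^-4 to 10^-8 M, 10-fold steps) was given as 48 h continuous exposure, and protein was measured by SRB staining. Percentage growth at each level is [(Ti−Tz)/(C−Tz)]×100, where Tz is time-zero absorbance and C is untreated control.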

[9] = Growth inhibition of human NCI-ADR-RES cells assessed as cell growth at 10^-6 M after 48 hrs by SRB assay; settings: read-out: Activity
[10] = Growth inhibition of human OVCAR4 cells assessed as cell growth at 10^-6 M after 48 hrs by SRB assay; settings: OVCAR-4, 48 h, read-out: Activity
[11] = test system: Malme-3M; assay: Growth inhibition of human MALME-3M cells assessed as cell growth at 10^-6 M after 48 hrs by SRB assay; settings: read-out: Activity
[12] = Growth inhibition of human LOXIMVI cells assessed as cell growth at 10^-4 M after 48 hrs by SRB assay; settings: LOX IMVI, read-out: Activity
[13] = test system: CAKI-1; assay: Growth inhibition of human CAKI-1 cells assessed as cell growth at 10^-7 M after 48 hrs by SRB assay; settings: CAKI-1, 48 h, read-out: Activity; in short: as §1
[14] = test system: NCI-H23; assay: Growth inhibition of human NCI-H23 cells assessed as cell growth at 10^-7 M after 48 hrs by SRB assay; settings: NCI-H23, 48 h, read-out: Activity
[15] = Growth inhibition of human BT549 cells assessed as cell growth at 10^-8 M after 48 hrs by SRB assay; settings: BT-549, 48 h, read-out: Activity; in short: as §1
[16] = test system: SK-OV-3; assay: Cytotoxicity against human SKOV3 cells after 48 hrs by SRB assay; settings: SK-OV-3, 48 h
In short: (§2)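 NCI 60-cell-line panel of human tumour lines from nine cancer types. Continuous 48 h exposure at five 10-fold dilutions from 10^-4 to 10^-8 M, with 5-FU as positive control. SRB protein stain read spectrophotometrically at time zero, untreated control and each concentration. GI50, TGI and LC50 were derived from the [(Ti−Tz)/(C−Tz)]×100 growth relations, and out-of-range values are given as > or < the tested limits.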

[17] = Growth inhibition of human HCC2998 cells assessed as cell growth at 10^-6 M after 48 hrs by SRB assay; settings: HCC 2998, 48 h, read-out: Activity
[18] = test system: RPMI-8226; assay: Growth inhibition of human RPMI8226 cells assessed as cell growth at 10^-6 M after 48 hrs by SRB assay; settings: RPMI-8226, 48 h, read-out: Activity
[19] = Growth inhibition of human MOLT4 cells assessed as cell growth at 10^-6 M after 48 hrs by SRB assay; settings: MOLT-4, 48 h, read-out: Activity
[20] = test system: ACHN; assay: Growth inhibition of human ACHN cells assessed as cell growth at 10^-7 M after 48 hrs by SRB assay; settings: read-out: Activity; in short: as §1
[21] = test system: IGROV-1; assay: Growth inhibition of human IGROV1 cells assessed as cell growth at 10^-7 M after 48 hrs by SRB assay; settings: IGROV-1, 48 h, read-out: Activity
[22] = test system: SK-MEL-28; assay: Growth inhibition of human SK-MEL-28 cells assessed as cell growth at 10^-7 M after 48 hrs by SRB assay; settings: SK-MEL-28, 48 h, read-out: Activity
[23] = test system: M14; assay: Growth inhibition of human M14 cells assessed as cell growth at 10^-7 M after 48 hrs by SRB assay; settings: M14, 48 h, read-out: Activity
[24] = Growth inhibition of human SF539 cells assessed as cell growth at 10^-7 M after 48 hrs by SRB assay; settings: SF-539, 48 h, read-out: Activity
[25] = Growth inhibition of human EKVX cells assessed as cell growth at 10^-7 M after 48 hrs by SRB assay; settings: read-out: Activity
[26] = Growth inhibition of human MOLT4 cells assessed as cell growth at 10^-7 M after 48 hrs by SRB assay; settings: MOLT-4, 48 h, read-out: Activity
[27] = Growth inhibition of human Hs578T cells assessed as cell growth at 10^-8 M after 48 hrs by SRB assay; settings: Hs-578T, read-out: Activity
[28] = test system: NCI-H322M; assay: Cytotoxicity against human NCI-H322M cells after 48 hrs by SRB assay; in short: as §2
[29] = test system: MCF7; assay: Growth inhibition of human MCF7 cells assessed as cell growth at 10^-4 M after 48 hrs by SRB assay; settings: MCF7, 48 h, read-out: Activity
[30] = test system: SN12C; assay: Growth inhibition of human SN12C cells assessed as cell growth at 10^-4 M after 48 hrs by SRB assay; settings: read-out: Activity
[31] = test system: ACHN; assay: Growth inhibition of human ACHN cells assessed as cell growth at 10^-4 M after 48 hrs by SRB assay; settings: read-out: Activity; in short: as §1
[32] = Growth inhibition of human OVCAR3 cells assessed as cell growth at 10^-4 M after 48 hrs by SRB assay; settings: OVCAR-3, 48 h, read-out: Activity
[33] = Growth inhibition of human UACC257 cells assessed as cell growth at 10^-4 M after 48 hrs by SRB assay; settings: UACC-257, 48 h, read-out: Activity

## Cc1ccc(-c2nc3ccc(Cl)cc3c(=O)n2/N=C/c2ccccc2)cc1
[1]
  growth at 100 µM: 52%
[2]
  growth at 0.01 µM: 98%
[3]
  growth at 0.01 µM: 100%
[4]
  growth at 10 µM: 34%
[5]
  growth at 10 µM: 32%
[6]
  growth at 1 µM: 92%
[7]
  growth at 1 µM: 91%
[8]
  growth at 1 µM: 77%
[9]
  growth at 1 µM: 89%
[10]
  growth at 1 µM: 101%
[11]
  growth at 1 µM: 74%
[12]
  growth at 100 µM: 48%
[13]
  growth at 0.1 µM: 76%
[14]
  growth at 0.1 µM: 89%
[15]
  growth at 0.01 µM: 100%
[16]; read-out: GI50
  GI50: 2.89 µM
[16]; read-out: LC50 (the source's name)
  CC50: > 100 µM
[16]; read-out: TGI
  TGI: 9.9 µM
[16]; read-out: pGI50 (converted)
  GI50: 2.88 µM
[16]; read-out: pLC50 (the source's name) (converted)
  CC50: > 100 µM
[16]; read-out: pTGI (converted)
  TGI: 10 µM
[17]
  growth at 1 µM: 96%
[18]
  growth at 1 µM: 90%
[19]
  growth at 1 µM: 99%
[20]
  growth at 0.1 µM: 88%
[21]
  growth at 0.1 µM: 78%
[22]
  growth at 0.1 µM: 97%
[23]
  growth at 0.1 µM: 96%
[24]
  growth at 0.1 µM: 97%
[25]
  growth at 0.1 µM: 79%
[26]
  growth at 0.1 µM: 96%
[27]
  growth at 0.01 µM: 87%
[28]; read-out: GI50
  GI50: 17.4 µM
[28]; read-out: LC50
  LC50: > 100 µM
[28]; read-out: TGI
  TGI: > 100 µM
[28]; read-out: pGI50 (converted)
  GI50: 17.4 µM
[28]; read-out: pLC50 (converted)
  LC50: > 100 µM
[28]; read-out: pTGI
  TGI: > 100 µM
[29]
  growth at 100 µM: 38%
[30]
  growth at 100 µM: 42%
[31]
  growth at 100 µM: 6%
[32]
  growth at 100 µM: 15%
[33]
  growth at 100 µM: 60%
